Experimental data from article PMC9826239 (Angewandte Chemie (International Ed. in English), 2022).
pKd: −log10 of the molar value. Residues, ends and D or L forms follow the SMILES beside them. *: point of attachment. X1 = [N-]=[N+]=NCCOCCOCCOCCOCC(=O)*

Tests used:
[1] = system: E-selectin on HUVEC cells; assay type: cell-based, human; conditions: 10 μM in HKR pH 7.4, 30 min; 10 ng/mL TNFα for 12 h; heparin/HKR washes
Method in brief: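 Human umbilical vein endothelial cells (HUVEC) were cultured as two parallel sets, with or without TNFα, to induce E‑selectin overexpression. Both sets were incubated for 30 min with 10 μM rhodamine‑labelled peptide/[60]fullerene conjugate (binding peptide or non‑binding control sequence). Cells were then washed thoroughly with heparin and HKR buffer and imaged by live‑cell confocal microscopy.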

E-selectin = target: T1, E-selectin (Homo sapiens, UniProt P16581); assay: SPR direct binding to E-selectin-functionalized sensor chip
T1 sequence (P16581 22-610): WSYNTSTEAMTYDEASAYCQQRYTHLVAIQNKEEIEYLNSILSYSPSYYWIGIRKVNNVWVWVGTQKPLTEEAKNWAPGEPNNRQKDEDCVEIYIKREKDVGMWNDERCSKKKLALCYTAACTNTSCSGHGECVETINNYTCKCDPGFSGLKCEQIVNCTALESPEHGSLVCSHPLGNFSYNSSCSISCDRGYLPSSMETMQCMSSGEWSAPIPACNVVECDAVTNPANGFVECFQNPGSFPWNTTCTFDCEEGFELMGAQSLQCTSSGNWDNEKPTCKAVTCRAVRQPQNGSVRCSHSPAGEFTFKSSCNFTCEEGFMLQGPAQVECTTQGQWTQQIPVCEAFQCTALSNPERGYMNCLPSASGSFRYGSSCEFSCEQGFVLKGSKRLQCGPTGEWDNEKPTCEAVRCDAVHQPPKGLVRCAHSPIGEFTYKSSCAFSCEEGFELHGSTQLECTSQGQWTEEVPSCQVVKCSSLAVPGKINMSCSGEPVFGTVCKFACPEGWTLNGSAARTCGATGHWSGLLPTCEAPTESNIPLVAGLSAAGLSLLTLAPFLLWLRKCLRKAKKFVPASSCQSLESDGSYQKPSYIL

[2] = Water solubility of peptides; assay type: physicochemical; conditions: after HPLC purification; qualitative

Compound | pKd (E-selectin) | water solubility [2] | also measured
C60-(ISELRSE)12 [FC] |  |  | cell fluorescence, TNFα-treated HUVEC cells, confocal microscopy [1]: residual fluorescence
CC[C@H](C)[C@H](N)C(=O)N[C@@H](CCC(=O)O)C(=O)N[C@@H](CC(C)C)C(=O)N[C@@H](CC(C)C)C(=O)N[C@@H](CCC(N)=O)C(=O)N[C@@H](C)C(=O)N[C@@H](CCCNC(=N)N)C(=O)N[C@@H](CCCCNC(=O)COCCOCCOCCOCCN=[N+]=[N-])C(N)=O [P1, IELLQARK‐(PEG)4‐N3] (H-IELLQARK(X1)-NH2) | 4.29 | excellent purity and water solubility | 
CC[C@H](C)[C@H](NC(=O)COCCOCCOCCOCCN=[N+]=[N-])C(=O)N[C@@H](CCC(=O)O)C(=O)N[C@@H](CC(C)C)C(=O)N[C@@H](CC(C)C)C(=O)N[C@@H](CCC(N)=O)C(=O)N[C@@H](C)C(=O)N[C@@H](CCCNC(=N)N)C(N)=O [P2, N3‐(PEG)4‐IELLQAR] (X1-IELLQAR-NH2) | 2.53 | excellent purity and water solubility | 
C60-(IELLQARK)12 [F1] |  |  | dissociation behaviour in SPR sensorgrams (E-selectin; (12.5-0.78) μM, t>240 s, initial fast then extremely slow dissociation phase): two‐phase dissociation process; affinity increase relative to its monomeric counterpart (E-selectin; F1 vs monomeric peptide, E-selectin SPR): up to 3 orders of magnitude; affinity enhancement (β) factor (E-selectin; multivalent effect of F1, twelve peptide units, SI section 6.5, eq. 3): 71
